Compound activity (PubChem BioAssay)
The list is not random: actives were taken first. Their share in the collection is about 5.9%.
Pf Dd2 growth: inhibitors of Plasmodium falciparum Dd2 growth; AID 1159554; activity change, % at 10 µM; 94,000 compounds, 2.3% hits; P. falciparum Dd2 growth, SYBR Green, 72 h; stronger effect = lower value; in the data active = activity change below about -80%; inconclusive = no clear call, values can overlap the other calls
GASC1 inh: inhibitors of human demethylase GASC-1 KDM4C; 96,000 compounds, 0.15% hits; inhibition, % at 12.5 µM; GST-KDM4C 2-372, H3K9me3 peptide, LANCE TR-FRET;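 active = mean replicate inhibition above about 25%, with at least 55% of replicates also reaching it, limit read from the data, passing the limit was not always enough; inconclusive = only one of those two conditions met; inactive = neither condition met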
Target sequence (Q9H3R0 2-372 limits assumed): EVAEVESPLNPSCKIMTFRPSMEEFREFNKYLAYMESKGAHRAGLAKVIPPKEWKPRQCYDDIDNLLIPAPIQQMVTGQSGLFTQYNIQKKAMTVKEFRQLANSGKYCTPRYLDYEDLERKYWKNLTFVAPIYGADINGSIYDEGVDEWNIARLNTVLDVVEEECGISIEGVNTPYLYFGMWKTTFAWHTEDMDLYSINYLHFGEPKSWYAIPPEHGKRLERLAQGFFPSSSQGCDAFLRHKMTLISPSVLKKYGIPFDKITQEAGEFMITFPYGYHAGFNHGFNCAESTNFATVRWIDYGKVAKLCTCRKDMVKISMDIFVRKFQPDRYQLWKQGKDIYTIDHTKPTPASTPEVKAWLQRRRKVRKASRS
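System: N-terminal GST-fused human GASC-1 (KDM4C) fragment, residues 2-372 / Amount: 10 nM GST-KDM4C in enzyme reaction / Also added: H3K9me3 peptide with Fe(II)/2OG / Times: 30 min demethylation and 1 h detection at room temperature / Signal: LANCE TR-FRET / Read-out basis: Fall in 671/618 emission ratio as inhibition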
T cruzi growth-1: T. cruzi proliferation inhibition. T. cruzi beta-gal in NIH3T3, GalScreen luminescence, 90 h. inhibition, % at 8.34 µM. 77,000 compounds, 5.9% hits;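 active = mean inhibition above about 93%, with at least 55% of replicates each passing it, limit read from the data, passing the limit was not always enough; inconclusive = only one of those two conditions holds; inactive = neither condition holds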
IDH1 R132H inh: IDH1 R132H (human) inhibition; 70,000 compounds, 0.18% hits; O75874; IDH1 R132H reductase, diaphorase/resazurin fluorescence, 60 min; AID 624101; inhibition, % at 10 µM; in the data active = inhibition above about 34%; inconclusive = no clear call, values can overlap the other calls; inactive = below about 11%
Target sequence (O75874 whole entry R132H): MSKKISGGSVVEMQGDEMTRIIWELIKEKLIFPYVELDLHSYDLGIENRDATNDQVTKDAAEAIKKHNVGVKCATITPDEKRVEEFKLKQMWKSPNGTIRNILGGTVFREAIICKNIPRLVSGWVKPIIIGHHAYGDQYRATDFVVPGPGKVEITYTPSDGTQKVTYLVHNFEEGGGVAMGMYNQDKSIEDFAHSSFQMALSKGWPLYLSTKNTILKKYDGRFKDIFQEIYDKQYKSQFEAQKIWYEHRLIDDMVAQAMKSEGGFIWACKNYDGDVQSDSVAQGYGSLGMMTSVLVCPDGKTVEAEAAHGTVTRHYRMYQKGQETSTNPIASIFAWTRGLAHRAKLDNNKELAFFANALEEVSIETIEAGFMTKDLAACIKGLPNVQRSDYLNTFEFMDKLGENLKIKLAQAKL
T cruzi growth-2: Trypanosoma cruzi proliferation inhibition; shares compounds with T cruzi growth-1; T. cruzi beta-gal in NIH3T3, GalScreen luminescence, 90 h; inhibition, % at 8.35 µM; 5,600 compounds, 72% hits;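 active = mean replicate inhibition above about 95% and at least 55% of replicates individually reaching it, limit read from the data; inconclusive = only one of the two criteria is met; inactive = neither criterion is met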
T cruzi growth-3: inhibitors of T. cruzi proliferation; inhibition, % at 2.09 µM; AID 651740; shares compounds with T cruzi growth-1; 5,600 compounds, 21% hits; T. cruzi beta-gal in NIH3T3, GalScreen luminescence, 90 h;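 active = mean inhibition above about 95%, with at least 55% of replicates also reaching it, limit read from the data; inconclusive = meets just one of the two conditions; inactive = meets neither condition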
NIH3T3 tox: NIH/3T3 (mouse) viability loss | cytotoxicity (signal decrease), % at 8.35 µM | 5,600 compounds, 14% hits | shares compounds with T cruzi growth-1 | NIH/3T3 viability, CellTiter-Glo ATP luminescence, 90 h;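 active = mean signal decrease across replicates above about 35% based on untreated-well scatter, with enough replicates individually passing, limit read from the data; inconclusive = no rule stated though some were filed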
3T3 cytotox 2: cytotoxicity in mouse NIH/3T3 fibroblasts; shares compounds with T cruzi growth-1; NIH/3T3 viability, CellTiter-Glo ATP luminescence, 90 h; inhibition, % at 24.9 µM; 5,600 compounds, 56% hits;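 active = mean loss of cell viability signal at or above a set limit, and enough replicates individually reaching it; inconclusive = meets only the mean limit or only the replicate share; inactive = meets neither condition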
Each line names hits and unclear results; the compound was inactive in the other large screens (follow-up assays come after a bar, where shown); ! = not active in a repeat.

CC(=O)c1cccc(NC(=O)COc2ccccc2C(=O)Nc2ccccc2C#N)c1	none (no result: Pf Dd2 growth, GASC1 inh, T cruzi growth-1)
C[C@@H]1CN([C@H](C)CO)C(=O)Cc2cc(NC(=O)Nc3cccc4ccccc34)ccc2O[C@H]1CN(C)Cc1ccc2c(c1)OCO2	T cruzi growth-1 inconclusive | T cruzi growth-2 106.8 | T cruzi growth-3 inactive | NIH3T3 tox inactive | 3T3 cytotox 2 inactive
C[C@H](NC(=O)C[C@H]1C[C@@H]2c3cc(NS(=O)(=O)c4ccc(F)cc4)ccc3O[C@@H]2[C@H](CO)O1)c1ccccc1	none
C[C@@H]1CN([C@@H](C)CO)C(=O)Cc2cc(NC(=O)Nc3cccc4ccccc34)ccc2O[C@@H]1CN(C)Cc1ccc2c(c1)OCO2	T cruzi growth-1 102.8 | T cruzi growth-2 109.1 | T cruzi growth-3 inactive | NIH3T3 tox inactive | 3T3 cytotox 2 52.1
CN1c2ccc(Br)cc2[C@H]2[C@H](CCN2C(=O)C2CC2)[C@H]1CO	T cruzi growth-1 104.4 (no result: IDH1 R132H inh) | T cruzi growth-2 inactive | T cruzi growth-3 inactive | NIH3T3 tox inactive | 3T3 cytotox 2 inactive
CCS(=O)(=O)N1CCCCN2[C@H](CO)[C@@H](c3ccc(-c4cccc(C#N)c4)cc3)[C@@H]2C1	Pf Dd2 growth -89, T cruzi growth-1 108 (no result: IDH1 R132H inh) | T cruzi growth-2 inactive | T cruzi growth-3 inactive | NIH3T3 tox inactive | 3T3 cytotox 2 69
C/C=C/c1ccc([C@@H]2[C@@H](CO)N3CCCCN(S(=O)(=O)c4ccc(F)cc4)C[C@H]23)cc1	none (no result: IDH1 R132H inh)
C[C@@H]1CN([C@@H](C)CO)C(=O)c2cc(NC(=O)C3CCCCC3)ccc2O[C@@H](C)CCCCO[C@H]1CN(C)Cc1ccc(Cl)c(Cl)c1	none
Cc1sc(NC(=O)COc2ccc(Cl)cc2Br)c(C(N)=O)c1C	none (no result: Pf Dd2 growth, GASC1 inh, T cruzi growth-1)
C/C=C/c1ccc2c(c1)O[C@@H](CN(C)C(=O)Nc1cccc(F)c1)[C@@H](C)CN([C@H](C)CO)S2(=O)=O	none
C[C@H](CO)N1C[C@H](C)[C@@H](CN(C)Cc2ccccc2)OCCCC[C@H](C)Oc2ccc(NC(=O)Nc3cccc4ccccc34)cc2C1=O	none (no result: T cruzi growth-1, IDH1 R132H inh)
C[C@H](CO)N1C[C@H](C)[C@H](CN(C)Cc2ccccc2)Oc2ncc(/C=C/c3ccccc3)cc2C1=O	T cruzi growth-1 120! | T cruzi growth-2 117 | T cruzi growth-3 inactive | NIH3T3 tox 37 | 3T3 cytotox 2 102
CCCN(C)C[C@@H]1OCCCC[C@@H](C)Oc2ccc(NS(=O)(=O)c3ccc(Cl)cc3)cc2C(=O)N([C@H](C)CO)C[C@@H]1C	none
Clc1nc(NC2CCN(Cc3ccccc3)CC2)c2cc(Br)ccc2n1	none (no result: Pf Dd2 growth, GASC1 inh, T cruzi growth-1)
C[C@H](CO)N1C[C@H](C)[C@@H](CN(C)Cc2ccccc2)Oc2ccc(NC(=O)Nc3ccc(C(F)(F)F)cc3)cc2C1=O	none
CN(C)C(=O)c1ccc(-c2ccc3c(c2)[C@@H]2[C@@H](CCN2C(=O)c2ccc4c(c2)OCO4)[C@@H](CO)N3)cc1	T cruzi growth-1 99.6 (no result: IDH1 R132H inh) | T cruzi growth-2 108.9 | T cruzi growth-3 inactive | NIH3T3 tox inactive | 3T3 cytotox 2 inactive
O=C(O)CC(CC(=O)Nc1cc(C(F)(F)F)cc(C(F)(F)F)c1)c1ccc(Cl)cc1Cl (stereo unspecified)	none (no result: Pf Dd2 growth, GASC1 inh, T cruzi growth-1)
O=C(Nc1sc2c(c1C(=O)NCc1cccnc1)CCCCC2)c1ccccc1	none (no result: Pf Dd2 growth, GASC1 inh, T cruzi growth-1)
Cc1noc(C)c1S(=O)(=O)N(C)C[C@@H]1OCCCC[C@@H](C)Oc2ccc(NS(=O)(=O)c3ccc(F)cc3)cc2C(=O)N([C@H](C)CO)C[C@H]1C	T cruzi growth-1 inconclusive | T cruzi growth-2 inactive | T cruzi growth-3 inactive | NIH3T3 tox inactive | 3T3 cytotox 2 inactive
COc1ccccc1-c1ccc([C@@H]2[C@@H](CO)N3CCCCN(C(=O)CN4CCOCC4)C[C@@H]23)cc1	T cruzi growth-1 114 (no result: IDH1 R132H inh) | T cruzi growth-2 inactive | T cruzi growth-3 inactive | NIH3T3 tox inactive | 3T3 cytotox 2 26
COCC#Cc1ccc([C@H]2[C@@H](CO)N3CCCCN(Cc4cccnc4)C[C@@H]23)cc1	T cruzi growth-1 101 (no result: IDH1 R132H inh) | T cruzi growth-2 inactive | T cruzi growth-3 inactive | NIH3T3 tox inactive | 3T3 cytotox 2 inactive
C/C=C/c1ccc2c(c1)O[C@@H](CN(C)C(=O)Nc1ccccc1)[C@@H](C)CN([C@H](C)CO)S2(=O)=O	none
O=C(c1cccc(F)c1)N1CC(=O)N2[C@H](CO)[C@H](c3ccc(-c4cccnc4)cc3)[C@@H]2C1	none (no result: T cruzi growth-1, IDH1 R132H inh)
O=C(CCCCC(=O)N/N=C/c1ccco1)NO	none (no result: Pf Dd2 growth, GASC1 inh, T cruzi growth-1)
COc1cccc(-c2ccc3c(c2)O[C@H](CN(C)Cc2ccncc2)[C@@H](C)CN([C@@H](C)CO)S3(=O)=O)c1	none (no result: T cruzi growth-1)
C[C@@H]1CN([C@H](C)CO)C(=O)c2cc(NC(=O)Nc3cccc4ccccc34)ccc2O[C@@H](C)CCCCO[C@@H]1CN(C)Cc1ccc(C(F)(F)F)cc1	Pf Dd2 growth -87, T cruzi growth-1 inconclusive (no result: IDH1 R132H inh) | T cruzi growth-2 102 | T cruzi growth-3 108 | NIH3T3 tox inactive | 3T3 cytotox 2 inactive
C[C@H]1CN([C@@H](C)CO)C(=O)Cc2cc(NC(=O)C3CCCCC3)ccc2O[C@@H]1CN(C)Cc1ccc2c(c1)OCO2	T cruzi growth-1 99 | T cruzi growth-2 96 | T cruzi growth-3 inactive | NIH3T3 tox inactive | 3T3 cytotox 2 inactive
COc1cccc(C#Cc2ccc3c(c2)O[C@@H](CN(C)S(=O)(=O)c2ccccc2F)[C@@H](C)CN([C@@H](C)CO)S3(=O)=O)c1	T cruzi growth-1 inconclusive | T cruzi growth-2 101.8 | T cruzi growth-3 inactive | NIH3T3 tox inactive | 3T3 cytotox 2 inactive
O=C(Nc1cccc(F)c1)N1CCCCN2[C@H](CO)[C@H](c3ccc(-c4ccncc4)cc3)[C@@H]2C1	T cruzi growth-1 107.8 (no result: IDH1 R132H inh) | T cruzi growth-2 99.6 | T cruzi growth-3 inactive | NIH3T3 tox inactive | 3T3 cytotox 2 inactive
C[C@H](CO)N1C[C@H](C)[C@@H](CN(C)Cc2ccncc2)Oc2cc(C3=CCCCC3)ccc2S1(=O)=O	T cruzi growth-1 115 (no result: IDH1 R132H inh) | T cruzi growth-2 103 | T cruzi growth-3 102 | NIH3T3 tox 52 | 3T3 cytotox 2 105
C[C@@H]1CN([C@H](C)CO)S(=O)(=O)c2ccc(C3=CCCCC3)cc2O[C@@H]1CN(C)S(=O)(=O)c1ccc(F)cc1	T cruzi growth-1 119 (no result: IDH1 R132H inh) | T cruzi growth-2 101 | T cruzi growth-3 107 | NIH3T3 tox inactive | 3T3 cytotox 2 61
C[C@H]1CN([C@@H](C)CO)S(=O)(=O)c2ccc(-c3ccccc3F)cc2O[C@H]1CN(C)Cc1ccncc1	T cruzi growth-1 107 | T cruzi growth-2 99 | T cruzi growth-3 inactive | NIH3T3 tox inactive | 3T3 cytotox 2 56
